NALP1 yeast inh = blocks the NALP1 inflammasome reconstituted in yeast | S. cerevisiae NALP1/ASC/caspase-1 growth, X-gal OD620, 72 h | inhibition, % at 10 µM | 280,000 tested, 0.61% active; in the data active = inhibition mostly above about 24%, no sharp cut-off; inactive = mostly below about 32%
IMP-1 inh = inhibitors of Pseudomonas aeruginosa IMP-1 metallo-beta-lactamase; 290,000 tested, 0.45% active; purified IMP-1, nitrocefin hydrolysis, epi-absorbance fluorescence; inhibition, % at 5.6 µM;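 active = inhibition above the mean plus 3 SD of all compounds in the same screening run, cut at about 4.5% in these data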;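 also: 0% = IMP-1 with DMSO and 100% = DMSO wells lacking enzyme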
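Assay system: purified recombinant IMP-1 beta-lactamase. Input: IMP-1 0.2 nM before substrate addition. Buffer or medium: Zinc- and detergent-supplemented HEPES buffer, pH 7.1. Schedule: 25 °C, 15 min preincubation, 25 min reaction. Signal: Epi-absorbance fluorescence, 480 nm excitation, 530 nm emission. Evaluation: percent inhibition from optical density relative to buffer-blank wells.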
DNA FID counter = fluorescent intercalator displacement, NS3 helicase counter-screen; inhibition, % at 7.9 µM; DNA fluorescent intercalator displacement, fluorescence; 290,000 tested, 0.17% active; in the data active = inhibition above about 37%;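 also: 0% = vehicle and 100% = reference compound; higher means more ethidium bromide displaced from hairpin DNA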
Mot1-301 SUMO = SUMOylation pathway inhibition by Mot1-301 growth rescue. S. cerevisiae Mot1-301 growth rescue, ATP luminescence, 38.5C; percent above DMSO median, 100 means doubled. growth rescue, % at 18.8 µM. 320,000 tested, 1% active;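 active = every valid replicate shows activation above 250% relative to neutral control wells; inactive = the rest, any valid replicate at or below 250%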;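 also: OY570 slx delta 5 strain wells were the positive control but not used for scaling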
UBC9 SUMO inh = SUMOylation inhibition; P63279; HTRF SUMOylation assay, SAE1/SAE2 + UBC9, in vitro; inhibition, % at 35 µM; 290,000 tested, 0.36% active; AID 2006; in the data active = inhibition above about 50%, passing the limit was not always enough
Target sequence (P63279 whole entry, looked up): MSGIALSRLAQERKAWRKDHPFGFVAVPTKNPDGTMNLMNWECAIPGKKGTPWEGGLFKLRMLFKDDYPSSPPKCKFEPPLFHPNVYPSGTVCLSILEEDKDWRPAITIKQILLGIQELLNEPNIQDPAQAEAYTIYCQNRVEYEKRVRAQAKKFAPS
VIM-2 inhibitor = blocks Pseudomonas aeruginosa VIM-2 metallo-beta-lactamase; purified VIM-2, nitrocefin hydrolysis, epi-absorbance fluorescence; inhibition, % at 5.6 µM; 290,000 tested, 0.89% active; AID 1527;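 active = inhibition above the mean of all tested compounds plus 3 SD, cutoff set per screening run, cut at about 7.5% in these data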;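 also: red hydrolysis product quenches plate fluorescence so inhibitors raise well fluorescence; 0% = enzyme with DMSO and 100% = DMSO without enzyme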
Yeast Mot1 SUMO = inhibits SUMO pathway, affecting Mot1-301 yeast growth; shares compounds with Mot1-301 SUMO; S. cerevisiae Mot1-301 galactose growth, ATP luminescence, 24 h; -100 = growth of slx-deleted rescue strain; growth activity, percent, % at 42 µM; 2,300 tested, under 10 active;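 active = Signal drops as the depositor expects, and the fitted half-maximal dose is no more than ten times the top valid tested dose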;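 also: more negative values mean stronger growth rescue toward the control strain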
* hit, by the source's call. Sampled rows, rich in hits. Any-hit rate of the full collection: about 2.9%.

What do the screens show for `N#Cc1c(Cl)cccc1-n1ccnc1`?
NALP1 yeast inh: 2; IMP-1 inh: -3; DNA FID counter: -4; Mot1-301 SUMO: 23; UBC9 SUMO inh: 22; VIM-2 inhibitor: -2

Results for Cc1noc(C)c1C(=O)OCC(=O)Nc1c(F)cccc1F ?
NALP1 yeast inh: -8; IMP-1 inh: -4; DNA FID counter: -1; UBC9 SUMO inh: 5; VIM-2 inhibitor: -2

Results for O=C(CN1C(=O)S/C(=C\c2ccccc2)C1=O)NNC(=O)c1ccccc1O ?
NALP1 yeast inh: 14; IMP-1 inh: 0; DNA FID counter: -6; Mot1-301 SUMO: 2; VIM-2 inhibitor: -1

What do the screens show for `COc1ccccc1C(=O)OCC(=O)NC(=O)NCc1ccccc1`?
NALP1 yeast inh: 23; IMP-1 inh: -3; DNA FID counter: -20; Mot1-301 SUMO: 891*; UBC9 SUMO inh: 3; VIM-2 inhibitor: -3; Yeast Mot1 SUMO: 1

Results for O=C(c1cn(-c2ccccc2)nc1-c1ccccc1)N1CCN(c2ccccn2)CC1 ?
NALP1 yeast inh: -18; IMP-1 inh: -2; DNA FID counter: -31; Mot1-301 SUMO: -28; UBC9 SUMO inh: -12; VIM-2 inhibitor: -2

Results for COc1ccccc1CNC(=O)CN(c1ccc(C)cc1)S(=O)(=O)c1c(C)n[nH]c1C ?
NALP1 yeast inh: 4; IMP-1 inh: -3; DNA FID counter: -28; Mot1-301 SUMO: 912*; UBC9 SUMO inh: 3; VIM-2 inhibitor: -1; Yeast Mot1 SUMO: -1

Results for COC(=O)COc1ccc(=O)n(-c2ccccc2)n1 ?
NALP1 yeast inh: 13; IMP-1 inh: 1; DNA FID counter: 0; Mot1-301 SUMO: -6; UBC9 SUMO inh: 16; VIM-2 inhibitor: 0

How did Cc1oc2c(C)c3oc(=O)c(CCC(=O)NCCCCCC(=O)O)c(C)c3cc2c1C do in these assays?
NALP1 yeast inh: -1; IMP-1 inh: -3; DNA FID counter: -42; Mot1-301 SUMO: -10; UBC9 SUMO inh: 34; VIM-2 inhibitor: -1

What do the screens show for `COc1cc(CCCN2C(N)=NC[C@@H]2Cc2ccc(O)cc2)cc(OC)c1OC`?
Mot1-301 SUMO: -5; UBC9 SUMO inh: 10

Results for CCCc1cc(NCCCCO)n2c(nc3ccccc32)c1C#N ?
NALP1 yeast inh: 7; IMP-1 inh: -1; DNA FID counter: -23; Mot1-301 SUMO: -18; UBC9 SUMO inh: 39; VIM-2 inhibitor: 7

What do the screens show for `Nn1c(SCC(=O)NCC2CCCO2)nnc1-c1ccc(OC(F)F)cc1` (centres undefined)?
Mot1-301 SUMO: 140

What do the screens show for `CCOC(=O)c1c(-c2ccccc2)csc1NC(=O)c1cccc(N2C(=O)CCC2=O)c1`?
NALP1 yeast inh: 0; IMP-1 inh: -2; DNA FID counter: 1; Mot1-301 SUMO: 86; UBC9 SUMO inh: 4; VIM-2 inhibitor: -2

What do the screens show for `Cc1cc(C)nc(-n2nc(C)cc2NC(=O)CNCc2ccccc2)n1`?
IMP-1 inh: -5; DNA FID counter: -15; Mot1-301 SUMO: active; UBC9 SUMO inh: 10; VIM-2 inhibitor: 3; Yeast Mot1 SUMO: 1

Results for CC[C@@]12C(=O)N(c3cccc(C)c3)C(=O)N1[C@H](c1ccc(OC)cc1)[C@@H]1C(=O)N(C(C)(C)C)C(=O)[C@@H]12 ?
NALP1 yeast inh: 31; IMP-1 inh: -2; DNA FID counter: -43; Mot1-301 SUMO: -26; UBC9 SUMO inh: -14; VIM-2 inhibitor: -1

What do the screens show for `CC(C)(C)NC(=O)CN(C(=O)CCC(=O)Nc1nccs1)c1ccc2c(c1)OCCO2`?
NALP1 yeast inh: 9; IMP-1 inh: -4; DNA FID counter: -26; Mot1-301 SUMO: 543*; UBC9 SUMO inh: 19; VIM-2 inhibitor: 0; Yeast Mot1 SUMO: 0

Results for Cc1ccc(S(=O)(=O)N(C)CC(=O)O/N=C(\N)c2ccccn2)cc1 ?
NALP1 yeast inh: 10; IMP-1 inh: -3; DNA FID counter: -4; Mot1-301 SUMO: 399*; UBC9 SUMO inh: -4; VIM-2 inhibitor: -2; Yeast Mot1 SUMO: 1

Results for Cn1cccc1CC(=O)N/N=C/c1cccc([N+](=O)[O-])c1 ?
NALP1 yeast inh: 1; IMP-1 inh: -5; DNA FID counter: -7; Mot1-301 SUMO: 409*; UBC9 SUMO inh: 6; VIM-2 inhibitor: -6; Yeast Mot1 SUMO: 0

How did COc1ccc(C)cc1NC(=O)C12CCC(C)(C(=O)O1)C2(C)C (centres undefined) do in these assays?
NALP1 yeast inh: 0; IMP-1 inh: -4; DNA FID counter: -16; Mot1-301 SUMO: 461*; UBC9 SUMO inh: 18; VIM-2 inhibitor: -2; Yeast Mot1 SUMO: -1

How did CNC(=O)c1c(NC(=O)C2=COCCO2)sc2c1CCCC2 do in these assays?
NALP1 yeast inh: 16; IMP-1 inh: 0; DNA FID counter: -12; Mot1-301 SUMO: -13; UBC9 SUMO inh: 3; VIM-2 inhibitor: 2

What do the screens show for `CCOc1ccccc1N(C(=O)c1snc(C(N)=O)c1N)C(CC)C(=O)NC1CCCC1` (centres undefined)?
NALP1 yeast inh: 9; IMP-1 inh: -1; DNA FID counter: -32; Mot1-301 SUMO: 578*; UBC9 SUMO inh: 6; VIM-2 inhibitor: -1; Yeast Mot1 SUMO: 0

Results for CN(CC(=O)Nc1cccc(Cl)c1)S(=O)(=O)c1ccc2c(c1)n(C)c(=O)c(=O)n2C ?
NALP1 yeast inh: -65; IMP-1 inh: -1; DNA FID counter: -10; Mot1-301 SUMO: -2; UBC9 SUMO inh: 14; VIM-2 inhibitor: -5

What do the screens show for `Cc1ccc(NC(=O)CN2C(=O)COc3ccc(S(=O)(=O)N4CCOCC4)cc32)cc1F`?
NALP1 yeast inh: 20; IMP-1 inh: 0; DNA FID counter: -10; Mot1-301 SUMO: 500*; VIM-2 inhibitor: -8; Yeast Mot1 SUMO: 0

How did CC(c1ccc2c(c1)OCO2)n1c(=S)[nH]c2ccccc2c1=O (centres undefined) do in these assays?
Mot1-301 SUMO: -10

How did COc1ccc(NC(=O)CN(c2ccc(C(C)C)cc2)S(=O)(=O)c2c(C)noc2C)cc1OC do in these assays?
NALP1 yeast inh: 21; IMP-1 inh: 0; DNA FID counter: 0; Mot1-301 SUMO: 367*; UBC9 SUMO inh: -17; VIM-2 inhibitor: -1; Yeast Mot1 SUMO: 0

Results for O=C1C2CCCN2C(=S)N1C1CCCCC1 (centres undefined) ?
NALP1 yeast inh: 2; IMP-1 inh: -2; DNA FID counter: -6; Mot1-301 SUMO: 622*; UBC9 SUMO inh: -2; VIM-2 inhibitor: -1; Yeast Mot1 SUMO: -1

Results for CCCCCCOc1ccc(N2C(=O)CC(N3CCC(C(=O)OCC)CC3)C2=O)cc1 (centres undefined) ?
NALP1 yeast inh: 62; IMP-1 inh: -3; DNA FID counter: -10; Mot1-301 SUMO: 553*; UBC9 SUMO inh: 18; VIM-2 inhibitor: -1; Yeast Mot1 SUMO: 0

How did S=c1[nH]nc(-c2ccco2)n1-c1ccc(Br)cc1 do in these assays?
Mot1-301 SUMO: 532*; Yeast Mot1 SUMO: 1

Assay outcomes (PubChem)
